Screening results: PubChem, Johns Hopkins Ion Channel Center
TRPC4 act = opens the mouse TRPC4 cation channel | HEK293 TRPC4beta/mu-opioid, Fluo4 calcium fluorescence; hits give high values | AID 2237 | Q9QUQ5 | B-score at 10 µM | hit rate 0.49% among 310,000;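 active = B-score above 5 SD of library B-scores, and initial fluorescence ratio not above library mean plus 5 SD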;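 note: positive B-score marks a calcium rise read as TRPC4 activation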
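Material: TRPC4beta and mu-opioid receptor HEK293 stable cells | Incubation: 45 min room-temperature Fluo4 loading, 110 s read | Detection: Kinetic Fluo4 calcium fluorescence | Measure: Integrated baseline-normalised fluorescence ratio, converted to per-well B score | Benchmarks: Low control buffer alone, high control maximal DAMGO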
TRPC4 block = blocks the mouse TRPC4 cation channel | Q9QUQ5 | HEK293 TRPC4beta/mu-opioid, DAMGO-evoked Fluo4 calcium flux; hits give low values | B-score at 10 µM | hit rate 0.39% among 300,000 | AID 2247;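 active = B-score over 3 SD under the library average, no early fluorescence shift, positive overall ratio signal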
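Assay system: TRPC4beta/mu-opioid receptor HEK293 cell line; compound dosing: single concentration per test compound; detection: Fluo4 Ca2+ flux fluorescence; evaluation: per-well B score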
TRPC6 inhibitor = blocks the mouse TRPC6 cation channel; HEK293-TRPC6, membrane potential dye, ACh-evoked depolarization; hits give low values; B-score at 10 µM; hit rate 1.1% among 310,000;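 active = B-score under library mean minus 3 SD, initial fluorescence not abnormally high, positive integrated signal ratio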;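 note: B-score derived from integrated fluorescence ratio over the kinetic read; more negative B-score means stronger inhibition of depolarization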
Target sequence (Q61143 whole entry, looked up): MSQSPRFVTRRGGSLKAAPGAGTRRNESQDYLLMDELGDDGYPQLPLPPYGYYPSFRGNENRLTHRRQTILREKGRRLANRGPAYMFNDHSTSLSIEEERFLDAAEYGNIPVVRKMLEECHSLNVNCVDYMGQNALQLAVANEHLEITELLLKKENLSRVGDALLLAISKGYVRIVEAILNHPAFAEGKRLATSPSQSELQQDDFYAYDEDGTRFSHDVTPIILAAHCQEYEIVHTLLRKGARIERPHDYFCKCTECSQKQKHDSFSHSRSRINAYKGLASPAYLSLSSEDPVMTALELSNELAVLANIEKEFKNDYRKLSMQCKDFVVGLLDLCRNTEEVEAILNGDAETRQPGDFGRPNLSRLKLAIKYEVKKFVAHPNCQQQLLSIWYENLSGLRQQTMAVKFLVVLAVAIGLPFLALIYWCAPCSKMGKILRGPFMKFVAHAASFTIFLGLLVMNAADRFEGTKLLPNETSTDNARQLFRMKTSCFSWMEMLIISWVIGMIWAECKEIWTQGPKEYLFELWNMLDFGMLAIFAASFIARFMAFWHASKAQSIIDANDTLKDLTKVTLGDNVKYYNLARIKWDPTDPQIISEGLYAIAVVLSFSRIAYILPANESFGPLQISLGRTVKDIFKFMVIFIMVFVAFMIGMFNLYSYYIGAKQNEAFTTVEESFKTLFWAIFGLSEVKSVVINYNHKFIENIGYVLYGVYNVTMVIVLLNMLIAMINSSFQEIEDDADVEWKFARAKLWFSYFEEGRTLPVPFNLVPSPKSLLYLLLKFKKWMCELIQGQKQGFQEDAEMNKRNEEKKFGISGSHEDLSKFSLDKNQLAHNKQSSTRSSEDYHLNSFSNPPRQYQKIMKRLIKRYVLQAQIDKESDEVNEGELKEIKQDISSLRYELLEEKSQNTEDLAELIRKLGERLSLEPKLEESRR
TRPC6 activator = activators of mouse TRPC6 channel | Q61143 | HEK293-TRPC6 membrane potential dye fluorescence; hits give high values | B-score at 10 µM | hit rate 0.13% among 310,000 | AID 2550;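 active = B-score of the integrated fluorescence ratio above library mean plus 3 SD, and starting fluorescence ratio within library mean plus 5 SD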;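 note: higher score means more depolarization so channel activation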
TRPC4 potent = TRPC4 (mouse) allosteric potentiation. Q9QUQ5. HEK293 TRPC4beta/mu-opioid, DAMGO EC20, Fluo-4 Ca2+ flux; hits give high values. B-score at 10 µM. hit rate 0.42% among 310,000. AID 2227;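 active = B-score of calcium response area above 5 SD of library B-scores, with initial fluorescence ratio within 5 SD of library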;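 note: B-score of integrated fluorescence ratio over time as area under calcium response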
* hit, by the source's call; i = inactive. Only some compounds are listed: those with a hit (about 2.3% of all), similar ones and a draw of the others.

SMILES	TRPC4 act	TRPC4 block	TRPC6 inhibitor	TRPC6 activator	TRPC4 potent
CCc1ccc(OCCCN=C(C)c2c(O)n(C)c(=O)n(C)c2=O)cc1	i	i	i	i	16*
C=CCOC(=O)C1=C(C)OC(N)=C(C#N)[C@@]12C(=O)N(CC(N)=O)c1ccccc12	i	i	i	i	22*
Brc1ccc(CN2CCNCC2)s1	i	i	i	i	14*
CCN1CCC(N(C)C2CCCCC2)CC1	i	i	i	i	i
CN1CCN(Cc2cn(C)c3ccccc23)CC1CCO (stereo unspecified)	i	i	i	i	i
O=c1[nH]c(=S)n(Cc2ccc(F)cc2)c(O)c1/C=N/N1CCCCCC1	i	i	i	i	i
Cc1cccc(N=Cc2c(O)n(-c3ccccc3C)c(=O)[nH]c2=O)c1	i	i	i	i	24*
Clc1ccc(OCC#CCN2CCCC2)cc1	i	i	i	i	24*
Cc1[nH]c2ccccc2c1CCN	i	i	i	i	i
O=[N+]([O-])c1ccc(C[n+]2c(-c3ccccc3)cc(-c3ccccc3)cc2-c2ccccc2)cc1	i	i	i	i	i
CN(C)C(=O)Oc1ccc2c(c1)O/C(=C\c1cccc(Cl)c1)C2=O	i	i	i	i	i
COc1ccc2c(CCN)c[nH]c2c1	81*	i	i	i	i
CC1=C(C(=O)OC(C)C)[C@]2(C(=O)N(CC(N)=O)c3ccccc32)C(C#N)=C(N)O1	i	i	i	i	i
Cc1ccsc1C(=O)C1CCCN(Cc2ccccc2O)C1 (stereo unspecified)	i	-6*	i	i	i
O=c1ccc2cc(O[C@@H]3O[C@@H](CO)[C@H](O)[C@@H](O)[C@@H]3O)c(O)cc2o1	i	i	i	i	i
CCc1c(C)nc(N)nc1N1N=C1SC(C(C)=O)C(C)=O	i	i	i	i	i
CC/C(=C\C=C\[C@@H]1C=C[C@@H]2CCC[C@H]2[C@@H]1C(=O)c1ccc[nH]1)[C@@H]1O[C@@H]([C@@H](C)C(=O)O)CC[C@@H]1C	67*	i	i	i	i
COc1cc2c3cc1Oc1cc(ccc1O)C[C@@H]1c4c(cc(OC)c(O)c4Oc4ccc(cc4)C[C@H]3N(C)CC2)CCN1C	117*	i	i	i	i
NCCc1c[nH]c2ccc(F)cc12	i	i	i	i	i
COc1ccc2c(C)c(CCC(=O)N3C[C@H]4C[C@@H](C3)c3cccc(=O)n3C4)c(=O)oc2c1	i	i	i	i	i
Cc1ccc(C)c(-n2c(C)nc3ccccc3c2=O)c1	i	i	i	i	i
CCCCc1ncc(CN2CCCC(C(=O)c3ccc(SC)cc3)C2)[nH]1 (stereo unspecified)	i	-6*	i	i	i
COc1ccc2c(c1O)C13CCN(C)C(C2)C1CCC(=O)C3 (stereo unspecified)	93*	i	i	i	i
CCOc1ccc(-c2c(C)n(-c3ccc(OCC)cc3)c3[n+]2CCCCC3)cc1	i	i	-9.44*	13.3*	i
COc1ccc(-n2nc(C(=O)NCC(=O)N3CCC4(CC3)OCCO4)c3ccccc3c2=O)c(OC)c1	i	i	i	i	i
SMILES	TRPC4 act	TRPC4 block	TRPC6 inhibitor	TRPC6 activator	TRPC4 potent
COc1ccccc1-n1c(Cc2ccccc2)nc2ccccc2c1=O	i	i	i	i	i
CCc1ccc(N2C(=O)CC(=O)NC2=O)cc1	i	i	i	i	i
CN1CCN(CC#CCOc2ccc(Cl)cc2)CC1	i	i	i	i	i
O=C(Nc1ccccc1Cl)OC1CN2CCC1CC2 (stereo unspecified)	i	i	i	i	25*
COCc1ccc(CN2CCCC(C(=O)c3sccc3C)C2)o1 (stereo unspecified)	i	i	i	i	i
CN1CCN(Cc2ccc3ccccc3c2)CC1	i	i	i	i	i
